In ChEMBL document CHEMBL1150563, “Six new diarylheptanoids from the seeds of Alpinia blepharocalyx” (2001):

Tests used:
[1] = Antiproliferative activity against mouse Colon 26-L5 cells by MTT assay; format: functional; conditions: read-out: ED50 (the source's name)
Outline: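 Murine colon 26-L5 carcinoma cells grown in RPMI-1640 with 10% fetal calf serum, 0.1% NaHCO3 and 2 mM glutamine. Cell viability in presence and absence of agent measured by MTT; 5-fluorouracil served as positive control. ED50 derived from the mean of six determinations.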

HT-1080 = assay: Antiproliferative activity against human HT1080 cells by MTT assay; format: functional; conditions: read-out: ED50 (the source's name)
Outline: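 Human HT-1080 fibrosarcoma cells grown in Eagle's MEM with 10% fetal calf serum, 0.1% NaHCO3 and 2 mM glutamine. Viability with and without test agent read by MTT assay; 5-fluorouracil as positive control. ED50 calculated from the mean of six determinations.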

For `COc1cc(O)cc2c1C(=O)C[C@@H](c1ccc(O)cc1)O2`, the EC50 [1] was > 100 µM and the EC50 (HT-1080) was > 100 µM.

In the case of `O=C(/C=C(O)/C=C/c1ccc(O)cc1)CCc1ccc(O)cc1`, the EC50 [1] is reported as 62.6 µM and the EC50 (HT-1080) is reported as > 100 µM.

Work on `COc1cc(O)cc(OC)c1C(=O)/C=C/c1ccc(O)cc1` yielded an EC50 [1] of 28.7 µM and an EC50 (HT-1080) of 50.5 µM.

With `CCO[C@H](/C=C/c1ccccc1)C[C@@H](O)CCc1ccc(O)cc1` the EC50 [1] was 94.6 µM and the EC50 (HT-1080) was > 100 µM.

In the case of `COc1cc(/C=C/c2ccc(O)cc2)oc(=O)c1`, the EC50 [1] is reported as 20.7 µM and the EC50 (HT-1080) is reported as 20.1 µM.

Compound `O=C(/C=C/C=C/c1ccc(O)cc1)CCc1ccc(O)cc1` has an EC50 [1] of 57.7 µM and an EC50 (HT-1080) of 78.8 µM.

Work on `Oc1ccc(CC[C@H](O)C[C@@H](O)CCc2ccc(O)cc2)cc1` yielded an EC50 [1] of 12.8 µM and an EC50 (HT-1080) of 94.4 µM.

In the case of `CO[C@H](/C=C/c1ccccc1)C[C@@H](O)CCc1ccc(O)cc1`, the EC50 [1] is reported as 86.4 µM and the EC50 (HT-1080) is reported as > 100 µM.

With `CO[C@@H](/C=C/c1ccccc1)C[C@@H](O)CCc1ccc(O)cc1` the EC50 [1] was > 100 µM and the EC50 (HT-1080) was > 100 µM.

For `CCO[C@@H](/C=C/c1ccccc1)C[C@@H](O)CCc1ccc(O)cc1`, the EC50 [1] was > 100 µM and the EC50 (HT-1080) was > 100 µM.

In the case of `CO[C@@H](CCc1ccc(O)cc1)CC(=O)/C=C/c1ccc(O)cc1`, the EC50 [1] is reported as 5.2 µM and the EC50 (HT-1080) is reported as 10.1 µM.

For `CC(=O)/C=C/c1ccc(O)cc1`, the EC50 [1] was > 100 µM and the EC50 (HT-1080) was > 100 µM.

In the case of `O=C(/C=C/c1ccc(O)cc1)c1ccc(O)cc1` [4,4'-DIHYDROXYCHALCONE], the EC50 [1] is reported as > 100 µM and the EC50 (HT-1080) is reported as > 100 µM.

With `O=Cc1ccc(O)cc1` [4-HYDROXYBENZALDEHYDE] the EC50 [1] was > 100 µM and the EC50 (HT-1080) was > 100 µM.

In the case of `O=C(O)/C=C/c1ccc(O)cc1` [COUMARIC ACID], the EC50 [1] is reported as > 100 µM and the EC50 (HT-1080) is reported as > 100 µM.

With `COc1cc(/C=C/c2ccccc2)oc(=O)c1` [DESMETHOXYYANGONIN] the EC50 [1] was > 100 µM and the EC50 (HT-1080) was > 100 µM.

For `O=c1[nH]cc(F)c(=O)[nH]1` [FLUOROURACIL], the EC50 [1] was 0.5 µM and the EC50 (HT-1080) was 8 µM.

Work on `COc1cc(O)cc(O)c1C(=O)/C=C/c1ccc(O)cc1` [HELICHRYSETIN] yielded an EC50 [1] of 64.7 µM and an EC50 (HT-1080) of 40.1 µM.

For `COC(=O)/C=C/c1ccc(O)cc1` [METHYL P-HYDROXYCINNAMATE], the EC50 [1] was 84.2 µM and the EC50 (HT-1080) was > 100 µM.

`Oc1cc(O)cc(O)c1` [PHLOROGLUCINOL] showed an EC50 [1] of 26.4 µM and an EC50 (HT-1080) of 20.9 µM.

In the case of `CC[C@H](CC[C@@H](C)[C@H]1CC[C@H]2[C@@H]3CC=C4C[C@@H](O[C@@H]5O[C@H](CO)[C@@H](O)[C@H](O)[C@H]5O)CC[C@]4(C)[C@H]3CC[C@]12C)C(C)C` [SITOGLUSIDE], the EC50 [1] is reported as > 100 µM and the EC50 (HT-1080) is reported as > 100 µM.
